# How the values were obtained:
# [1] = Volume of distribution at steady state in young healthy human at 4 mg/kg, iv administered as single dose 30 mins infusion; format: ADME, organism-based; design: dose 4 mg/kg, route intravenous; conditions: in vivo, read-out: Vdss
# [2] = Cmax in young healthy human at 4 mg/kg, iv administered as single dose 30 mins infusion; format: ADME, organism-based; design: dose 4 mg/kg, route intravenous; conditions: in vivo
# [3] = AUC (0 to infinity) in healthy human at 8 mg/kg, iv administered as 30 mins infusion every 24 hrs measured on day 1; format: ADME, organism-based; design: time infinity, dose 8 mg/kg, route intravenous; conditions: plasma
# [4] = AUC (0 to infinity) in healthy human subjects at 12 mg/kg, iv administered as 30 mins infusion every 24 hrs measured on day 14; format: ADME, organism-based; design: time infinity, dose 12 mg/kg, route intravenous; conditions: plasma
# [5] = Cmax in healthy adult human at 6 mg/kg, iv administered as single dose 30 mins infusion; format: ADME, organism-based; design: dose 6 mg/kg, route intravenous; conditions: in vivo
# [6] = Half life in healthy human at 8 mg/kg, iv administered as 30 mins infusion every 24 hrs measured on day 14; format: ADME, organism-based; design: dose 8 mg/kg, route intravenous; conditions: in vivo
# [7] = AUC (0 to infinity) in young healthy human at 4 mg/kg, iv administered as single dose 30 mins infusion; format: ADME, organism-based; design: dose 4 mg/kg, route intravenous, time infinity; conditions: plasma
# [8] = Cmax in healthy human subjects at 12 mg/kg, iv administered as 30 mins infusion every 24 hrs measured on day 4; format: ADME, organism-based; design: dose 12 mg/kg, route intravenous; conditions: in vivo
# [9] = Clearance in healthy human at 4 mg/kg, iv administered as 30 mins infusion every 24 hrs measured on day 1; format: ADME, organism-based; design: dose 4 mg/kg, route intravenous; conditions: in vivo
# [10] = Half life in healthy human subjects at 12 mg/kg, iv administered as 30 mins infusion every 24 hrs measured on day 1; format: ADME, organism-based; design: dose 12 mg/kg, route intravenous; conditions: in vivo
# [11] = Volume of distribution at steady state in adult human subjects at 6 mg/kg, iv administered as single dose 30 mins infusion; format: ADME, organism-based; design: dose 6 mg/kg, route intravenous; conditions: in vivo, read-out: Vdss
# [12] = Apparent volume of distribution during terminal phase in healthy human subjects at 8 mg/kg, iv administered as 30 mins infusion every 24 hrs measured on day 4; format: ADME, organism-based; design: dose 8 mg/kg, route intravenous; conditions: in vivo
# [13] = Apparent volume of distribution during terminal phase in healthy human subjects at 12 mg/kg, iv administered as 30 mins infusion every 24 hrs measured on day 4; format: ADME, organism-based; design: dose 12 mg/kg, route intravenous; conditions: in vivo
# [14] = Clearance in morbidly obese adult human at 4 mg/kg, iv administered as single dose 30 mins infusion; format: ADME, organism-based; design: dose 4 mg/kg, route intravenous; conditions: in vivo
# [15] = Clearance in healthy human at 4 mg/kg, iv administered as 30 mins infusion every 24 hrs measured on day 7; format: ADME, organism-based; design: dose 4 mg/kg, route intravenous; conditions: in vivo
# [16] = Drug excretion in adult human with hepatic impairment urine assessed as unchanged drug at 6 mg/kg, iv administered as single dose 30 mins infusion; format: ADME, organism-based; design: dose 6 mg/kg, route intravenous; conditions: read-out: Drug uptake
# [17] = Cmax in moderately obese adult human at 4 mg/kg, iv administered as single dose 30 mins infusion; format: ADME, organism-based; design: dose 4 mg/kg, route intravenous; conditions: in vivo
# [18] = Half life in healthy human subjects at 8 mg/kg, iv administered as 30 mins infusion every 24 hrs measured on day 4; format: ADME, organism-based; design: dose 8 mg/kg, route intravenous; conditions: in vivo
# [19] = Half life in morbidly obese adult human at 4 mg/kg, iv administered as single dose 30 mins infusion; format: ADME, organism-based; design: dose 4 mg/kg, route intravenous; conditions: in vivo
# [20] = Mean residence time in adult human subjects at 6 mg/kg, iv administered as single dose 30 mins infusion; format: ADME, organism-based; design: dose 6 mg/kg, route intravenous; conditions: in vivo
# [21] = Cmax in healthy human at 4 mg/kg, iv administered as single dose 30 mins infusion; format: ADME, organism-based; design: dose 4 mg/kg, route intravenous; conditions: in vivo
# [22] = Clearance in healthy human at 6 mg/kg, iv administered as 30 mins infusion every 24 hrs measured on day 1; format: ADME, organism-based; design: dose 6 mg/kg, route intravenous; conditions: in vivo
# [23] = AUC (0 to infinity) in healthy human subjects at 10 mg/kg, iv administered as 30 mins infusion every 24 hrs measured on day 14; format: ADME, organism-based; design: time infinity, dose 10 mg/kg, route intravenous; conditions: plasma
# Homo sapiens [24] = test: Apparent volume of distribution during terminal phase in healthy human subjects at 6 mg/kg, iv administered as 30 mins infusion every 24 hrs measured on day 1; format: ADME, organism-based; design: dose 6 mg/kg, route intravenous; conditions: in vivo
# [25] = Apparent volume of distribution during terminal phase in healthy human subjects at 10 mg/kg, iv administered as 30 mins infusion every 24 hrs measured on day 14; format: ADME, organism-based; design: dose 10 mg/kg, route intravenous; conditions: in vivo
# [26] = Unbound fraction in healthy human plasma at 8 mg/kg, iv administered as 30 mins infusion every 24 hrs measured on day 7; format: ADME, organism-based; design: dose 8 mg/kg, route intravenous
# [27] = Volume of distribution at steady state in morbidly obese human at 4 mg/kg, iv administered as single dose 30 mins infusion; format: ADME, organism-based; design: dose 4 mg/kg, route intravenous; conditions: in vivo, read-out: Vdss
# [28] = Clearance in healthy human subjects at 8 mg/kg, iv administered as 30 mins infusion every 24 hrs measured on day 1; format: ADME, organism-based; design: dose 8 mg/kg, route intravenous; conditions: in vivo
# [29] = Clearance in healthy human at 6 mg/kg, iv administered as 30 mins infusion every 24 hrs measured on day 7; format: ADME, organism-based; design: dose 6 mg/kg, route intravenous; conditions: in vivo
# [30] = Apparent volume of distribution during terminal phase in healthy human at 4 mg/kg, iv administered as 30 mins infusion every 24 hrs measured on day 1; format: ADME, organism-based; design: dose 4 mg/kg, route intravenous; conditions: in vivo
# [31] = AUC (0 to infinity) in healthy human subjects at 6 mg/kg, iv administered as 30 mins infusion every 24 hrs measured on day 4; format: ADME, organism-based; design: time infinity, dose 6 mg/kg, route intravenous; conditions: plasma
# [32] = Clearance in adult human with hepatic impairment at 6 mg/kg, iv administered as single dose 30 mins infusion; format: ADME, organism-based, Liver; design: dose 6 mg/kg, route intravenous; conditions: in vivo
# [33] = Clearance in nonobese adult human at 4 mg/kg, iv administered as single dose 30 mins infusion; format: ADME, organism-based; design: dose 4 mg/kg, route intravenous; conditions: in vivo
# [34] = Clearance in healthy human at 8 mg/kg, iv administered as 30 mins infusion every 24 hrs measured on day 7; format: ADME, organism-based; design: dose 8 mg/kg, route intravenous; conditions: in vivo
# [35] = Half life in healthy human subjects at 6 mg/kg, iv administered as 30 mins infusion every 24 hrs measured on day 1; format: ADME, organism-based; design: dose 6 mg/kg, route intravenous; conditions: in vivo
# [36] = Apparent volume of distribution in old healthy human at 4 mg/kg, iv administered as single dose 30 mins infusion; format: ADME, organism-based; design: dose 4 mg/kg, route intravenous; conditions: in vivo
# [37] = Cmax in healthy human at 6 mg/kg, iv administered as 30 mins infusion every 24 hrs measured on day 1; format: ADME, organism-based; design: dose 6 mg/kg, route intravenous; conditions: in vivo
# Homo sapiens [38] = test: Half life in cancer patient with neutropenic fever at 6 mg/kg, iv administered as 30 mins infusion every 24 hrs; format: ADME, organism-based; design: dose 6 mg/kg, route intravenous; conditions: in vivo
# In short: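 Patients with neutropenic fever; 6 mg/kg by total body weight, 30-min IV infusion q24h. Plasma drawn predose, end of infusion, and 0.5, 1, 2, 4, 8, 12, 24 h after infusion start; total drug by validated HPLC (linear 1–100 μg/ml). Noncompartmental analysis; λz from terminal-phase regression, t1/2 = 0.693/λz.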
# [39] = Clearance in healthy human subjects at 12 mg/kg, iv administered as 30 mins infusion every 24 hrs measured on day 1; format: ADME, organism-based; design: dose 12 mg/kg, route intravenous; conditions: in vivo
# [40] = Renal clearance in healthy adult human at 6 mg/kg, iv administered as single dose 30 mins infusion; format: ADME, organism-based, Kidney; design: dose 6 mg/kg, route intravenous; conditions: in vivo, read-out: CL_renal (converted)
# [41] = AUC (0 to infinity) in healthy human at 8 mg/kg, iv administered as 30 mins infusion every 24 hrs measured on day 7; format: ADME, organism-based; design: dose 8 mg/kg, route intravenous, time infinity; conditions: plasma
# [42] = Volume of distribution at steady state in nonobese human subjects at 4 mg/kg, iv administered as single dose 30 mins infusion; format: ADME, organism-based; design: dose 4 mg/kg, route intravenous; conditions: in vivo, read-out: Vdss
# [43] = Cmax in healthy human at 8 mg/kg, iv administered as 30 mins infusion every 24 hrs measured on day 14; format: ADME, organism-based; design: dose 8 mg/kg, route intravenous; conditions: in vivo
# [44] = Clearance in healthy human subjects at 12 mg/kg, iv administered as 30 mins infusion every 24 hrs measured on day 14; format: ADME, organism-based; design: dose 12 mg/kg, route intravenous; conditions: in vivo
# [45] = Half life in healthy human subjects at 12 mg/kg, iv administered as 30 mins infusion every 24 hrs measured on day 14; format: ADME, organism-based; design: dose 12 mg/kg, route intravenous; conditions: in vivo
compound,measurement,setting,value
CCCCCCCCCC(=O)N[C@@H](Cc1c[nH]c2ccccc12)C(=O)N[C@H](CC(N)=O)C(=O)N[C@@H](CC(=O)O)C(=O)N[C@@H]1C(=O)NCC(=O)N[C@@H](CCCN)C(=O)N[C@@H](CC(=O)O)C(=O)N[C@H](C)C(=O)N[C@@H](CC(=O)O)C(=O)NCC(=O)N[C@H](CO)C(=O)N[C@@H]([C@H](C)CC(=O)O)C(=O)N[C@@H](CC(=O)c2ccccc2N)C(=O)O[C@@H]1C,Vd,[1],0.14 L/kg
same,Cmax,[2],42.3 µg/mL
same,AUC(0-inf),[3],1130 µg·h/mL
same,AUC(0-inf),[4],1290 µg·h/mL
same,Cmax,[5],82 µg/mL
same,half-life,[6],8.9 h
same,AUC(0-inf),[7],301 µg·h/mL
same,Cmax,[8],184 µg/mL
same,clearance,[9],0.16 mL/min/kg
same,half-life,[10],7.8 h
same,Vd,[11],0.08 L/kg
same,Vd,[12],0.101 L/kg
same,Vd,[13],0.0976 L/kg
same,clearance,[14],0.13 mL/min/kg
same,clearance,[15],0.138 mL/min/kg
same,dose excreted at 0.5 h,[16],49.3%
same,Cmax,[17],57.8 µg/mL
same,half-life,[18],8.3 h
same,half-life,[19],8.12 h
same,MRT,[20],12.4 h
same,Cmax,[21],77.5 µg/mL
same,clearance,[22],0.143 mL/min/kg
same,AUC(0-inf),[23],1080 µg·h/mL
same,Vd,Homo sapiens [24],0.1059 L/kg
same,Vd,[25],0.0858 L/kg
same,fraction unbound at 7 day,[26],0.09
same,Vd,[27],0.09 L/kg
same,clearance,[28],0.168 mL/min/kg
same,clearance,[29],0.135 mL/min/kg
same,Vd,[30],0.101 L/kg
same,AUC(0-inf),[31],632 µg·h/mL
same,clearance,[32],0.118 mL/min/kg
same,clearance,[33],0.245 mL/min/kg
same,clearance,[34],0.118 mL/min/kg
same,half-life,[35],7.5 h
same,Vd,[36],0.17 L/kg
same,Cmax,[37],86.4 µg/mL
same,t1/2,Homo sapiens [38],8.75 h
same,clearance,[39],0.167 mL/min/kg
same,CL renal at 0.5 h,[40],0.064 mL/min/kg
same,AUC(0-inf),[41],1130 µg·h/mL
same,Vd,[42],0.13 L/kg
same,Cmax,[43],130 µg/mL
same,clearance,[44],0.15 mL/min/kg
same,half-life,[45],7.9 h
